In ChEMBL document CHEMBL1944586, “Malaria-infected mice are completely cured by one 6 mg/kg oral dose of a new monomeric trioxane sulfide combined with mefloquine” (J Med Chem, 2012):

What was measured:
Plasmodium berghei [1] = assay: Antimalarial activity against Plasmodium berghei ANKA infected in C57BL/6 mouse assessed as host survival at 100 mg/kg, po administered 24 hrs post-infection (reference value: 6.8 days); assay type: functional
Plasmodium falciparum = assay: Antimalarial activity against Plasmodium falciparum NF54; assay type: functional, organism-based
Mus musculus = assay: Toxicity in Plasmodium berghei ANKA infected C57BL/6 mouse assessed as effect on longevity at 100 mg/kg, po administered 24 hrs post-infection measured after 3 days; assay type: organism-based; design: dose 100 mg/kg, route oral; settings: in vivo, 72 h
Plasmodium berghei [2] = assay: Antimalarial activity against Plasmodium berghei ANKA infected in C57BL/6 mouse assessed as host survival at 15 mg/kg, po administered 24 hrs post-infection (reference value: 6.8 days); assay type: functional
Plasmodium berghei [3] = assay: Antimalarial activity against Plasmodium berghei ANKA infected in C57BL/6 mouse assessed as decrease in parasitemia at 15 mg/kg, po administered 24 hrs post-infection measured after 3 days by Giemsa microscopy relative to vehicle treated control; assay type: functional; design: scale not given: the % may be the effect or the level left
Summary of the method: (§1)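 Male C57BL/6J mice, 5 weeks old, about 20 g, infected i.p. on day 0 with 5 × 10⁷ P. berghei ANKA-parasitized erythrocytes. At 24 h post-infection, four mice per group received one oral dose in 7:3 Tween 80:ethanol diluted in water: trioxane 6 mg/kg plus mefloquine HCl 18 mg/kg, or trioxane 7.5 mg/kg plus mefloquine HCl 15 mg/kg. Untreated infected controls were included. Blood parasitemia was read by Giemsa microscopy.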

Plasmodium berghei [4] = assay: Antimalarial activity against Plasmodium berghei ANKA infected in C57BL/6 mouse assessed as host survival at 18 mg/kg, po administered 24 hrs post-infection (reference value: 6.8 days); assay type: functional
Plasmodium berghei [5] = assay: Antimalarial activity against Plasmodium berghei ANKA infected in C57BL/6 mouse assessed as decrease in parasitemia at 18 mg/kg, po administered 24 hrs post-infection measured after 3 days by Giemsa microscopy relative to vehicle treated control; assay type: functional; design: scale not given: the % may be the effect or the level left; summary of the method: as §1

CSc1cccc(NC(=O)CC[C@H]2O[C@@H]3O[C@@]4(C)CC[C@H]5[C@H](C)CC[C@@H]([C@H]2C)[C@@]35OO4)c1
Survival (Plasmodium berghei [1]): 15 days | EC50 (Plasmodium falciparum): 9.1 nM | Activity (Mus musculus): Non-toxic

CSc1cc(NC(=O)CC[C@H]2O[C@@H]3O[C@@]4(C)CC[C@H]5[C@H](C)CC[C@@H]([C@H]2C)[C@@]35OO4)cc(SC)c1
Survival (Plasmodium berghei [1]): 7.5 days | EC50 (Plasmodium falciparum): 6.5 nM | Activity (Mus musculus): Non-toxic

C[C@H]1[C@@H](CCC(=O)Nc2cccc([S@+](C)[O-])c2)O[C@@H]2O[C@@]3(C)CC[C@H]4[C@H](C)CC[C@@H]1[C@@]24OO3
EC50 (Plasmodium falciparum): 23 nM

C[C@H]1[C@@H](CCC(=O)Nc2cccc([S@@+](C)[O-])c2)O[C@@H]2O[C@@]3(C)CC[C@H]4[C@H](C)CC[C@@H]1[C@@]24OO3
EC50 (Plasmodium falciparum): 29 nM

C[C@H]1[C@@H](CCC(=O)Nc2cccc(S(C)(=O)=O)c2)O[C@@H]2O[C@@]3(C)CC[C@H]4[C@H](C)CC[C@@H]1[C@@]24OO3
EC50 (Plasmodium falciparum): 21 nM

O[C@@H](c1cc(C(F)(F)F)nc2c(C(F)(F)F)cccc12)[C@H]1CCCCN1 (relative stereo) [(S,R)-MEFLOQUINE]
Survival (Plasmodium berghei [2]): 15.5 days | Activity (Plasmodium berghei [3]): >99.9% | Survival (Plasmodium berghei [4]): 19.8 days | Activity (Plasmodium berghei [5]): >99.9%

C[C@@H]1CC[C@H]2[C@@H](C)C(=O)O[C@@H]3O[C@@]4(C)CC[C@@H]1[C@]32OO4 [ARTEMISININ]
EC50 (Plasmodium falciparum): 10 nM

CCCCN(CCCC)CC(O)c1cc(Cl)cc2c1-c1ccc(Cl)cc1/C2=C/c1ccc(Cl)cc1 (stereo not given) [LUMEFANTRINE]
Activity (Plasmodium berghei [5]): >99.9%
